According to paper PMC10870114 (Clinical Cancer Research, 2023):

Experiments:
[1] = system: patients with locally advanced rectal cancer; assay: Treatment-emergent adverse events; format: in vivo, human
DNA-PK = DNA-PK (Homo sapiens, UniProt P78527); assay: pDNA-PK/tDNA-PK ratio in bleomycin-stimulated PBMCs, pre- and post-dosing; conditions: PBMCs stimulated with bleomycin ex vivo; evidence of target engagement
[2] = system: locally advanced rectal cancer; assay: Neoadjuvant rectal; format: in vivo, human; conditions: for NAR score, median: patients who underwent surgery
Procedure, shortened: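 Patients without clinical complete response were to have surgery 9.5±2 weeks after CRT completion. On the resected tissue, tumour regression was graded by the modified Ryan scheme, from 0 (complete response) to 3 (poor or no response). The NAR score was calculated only for operated patients, with lower scores denoting better prognosis.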

[3] = peposertib 50 mg + RT + capecitabine, n = 1
[4] = peposertib 100 mg + RT + capecitabine, n = 6
[5] = peposertib 150 mg + RT + capecitabine, n = 6
[6] = peposertib 250 mg + RT + capecitabine, n = 6

Structure (SMILES): COc1ccc([C@@H](O)c2cc(-c3ncnc4cc(N5CCOCC5)ccc34)c(F)cc2Cl)nn1 [Peposertib]
- Patients with any Peposertib-related grade ≥ 3TEAE [1, 3]: 0 (0) n (%)
- Patients with any Peposertib-related grade ≥4 TEAE [1, 3]: 0 (0) n (%)
- Patients with any Peposertib-related serious TEAE [1, 3]: 0 n (%)
- Patients with any RT-related TEAE [1, 3]: 1 (100) n (%)
- Patients with any RT-related grade ≥3 TEAE [1, 3]: 0 (0) n (%)
- Patients with any RT-related grade ≥4 TEAE [1, 3]: 0 (0) n (%)
- Patients with any RT-related serious TEAE [1, 3]: 0 n (%)
- Patients with any Serious TEAE [1, 3]: 0 n (%)
- Patients with any TEAE [1, 3]: 1 (100) n (%)
- Patients with any TEAE leading to death [1, 3]: 0 n (%)
- Patients with any TEAE leading to permanent discontinuation of RT [1, 3]: 0 (0) n (%)
- Patients with any TEAE leading to permanent discontinuation of capecitabine [1, 3]: 0 (0) n (%)
- Patients with any TEAE leading to permanent discontinuation of peposertib [1, 3]: 0 (0) n (%)
- Patients with any TEAE leading to study discontinuation [1, 3]: 0 n (%)
- Patients with any Capecitabine-related TEAE [1, 4]: 6 (100) n (%)
- Patients with any Capecitabine-related grade ≥3 TEAE [1, 4]: 2 (33) n (%)
- Patients with any Capecitabine-related grade ≥4 TEAE [1, 4]: 2 (33) n (%)
- Patients with any Capecitabine-related serious TEAE [1, 4]: 2 (33) n (%)
- Patients with any Grade ≥3 TEAE [1, 4]: 4 (67) n (%)
- Patients with any Grade ≥4 TEAE [1, 4]: 2 (33) n (%)
- Patients with any Peposertib-related TEAE [1, 4]: 5 (83) n (%)
- Patients with any Peposertib-related grade ≥ 3TEAE [1, 4]: 3 (50) n (%)
- Patients with any Peposertib-related grade ≥4 TEAE [1, 4]: 2 (33) n (%)
- Patients with any Peposertib-related serious TEAE [1, 4]: 2 (33) n (%)
- Patients with any RT-related TEAE [1, 4]: 6 (100) n (%)
- Patients with any RT-related grade ≥3 TEAE [1, 4]: 2 (33) n (%)
- Patients with any RT-related grade ≥4 TEAE [1, 4]: 1 (17) n (%)
- Patients with any RT-related serious TEAE [1, 4]: 2 (33) n (%)
- Patients with any Serious TEAE [1, 4]: 3 (50) n (%)
- Patients with any TEAE [1, 4]: 6 (100) n (%)
- Patients with any TEAE leading to death [1, 4]: 0 n (%)
- Patients with any TEAE leading to permanent discontinuation of RT [1, 4]: 0 (0) n (%)
- Patients with any TEAE leading to permanent discontinuation of capecitabine [1, 4]: 0 (0) n (%)
- Patients with any TEAE leading to permanent discontinuation of peposertib [1, 4]: 0 (0) n (%)
- Patients with any TEAE leading to study discontinuation [1, 4]: 0 n (%)
- Patients with any Capecitabine-related TEAE [1, 5]: 6 (100) n (%)
- Patients with any Capecitabine-related grade ≥3 TEAE [1, 5]: 2 (33) n (%)
- Patients with any Capecitabine-related grade ≥4 TEAE [1, 5]: 1 (17) n (%)
- Patients with any Capecitabine-related serious TEAE [1, 5]: 0 n (%)
- Patients with any Grade ≥3 TEAE [1, 5]: 4 (67) n (%)
- Patients with any Grade ≥4 TEAE [1, 5]: 1 (17) n (%)
- Patients with any Peposertib-related TEAE [1, 5]: 5 (83.3) n (%)
- Patients with any Peposertib-related grade ≥ 3TEAE [1, 5]: 4 (67) n (%)
- Patients with any Peposertib-related grade ≥4 TEAE [1, 5]: 1 (17) n (%)
- Patients with any Peposertib-related serious TEAE [1, 5]: 0 n (%)
- Patients with any RT-related TEAE [1, 5]: 6 (100) n (%)
- Patients with any RT-related grade ≥3 TEAE [1, 5]: 2 (33) n (%)
- Patients with any RT-related grade ≥4 TEAE [1, 5]: 1 (17) n (%)
- Patients with any RT-related serious TEAE [1, 5]: 0 n (%)
- Patients with any Serious TEAE [1, 5]: 0 n (%)
- Patients with any TEAE [1, 5]: 6 (100) n (%)
- Patients with any TEAE leading to death [1, 5]: 0 n (%)
- Patients with any TEAE leading to permanent discontinuation of RT [1, 5]: 1 (17) n (%)
- Patients with any TEAE leading to permanent discontinuation of capecitabine [1, 5]: 1 (17) n (%)
- Patients with any TEAE leading to permanent discontinuation of peposertib [1, 5]: 1 (17) n (%)
- Patients with any TEAE leading to study discontinuation [1, 5]: 0 n (%)
- Patients with any Capecitabine-related TEAE [1, 6]: 6 (100) n (%)
- Patients with any Capecitabine-related grade ≥3 TEAE [1, 6]: 6 (100) n (%)
- Patients with any Capecitabine-related grade ≥4 TEAE [1, 6]: 2 (33) n (%)
- Patients with any Capecitabine-related serious TEAE [1, 6]: 3 (50) n (%)
- Patients with any Grade ≥3 TEAE [1, 6]: 6 (100) n (%)
- Patients with any Grade ≥4 TEAE [1, 6]: 2 (33) n (%)
- Patients with any Peposertib-related TEAE [1, 6]: 6 (100) n (%)
- Patients with any Peposertib-related grade ≥ 3TEAE [1, 6]: 6 (100) n (%)
- Patients with any Peposertib-related grade ≥4 TEAE [1, 6]: 2 (33) n (%)
- Patients with any Peposertib-related serious TEAE [1, 6]: 4 (67) n (%)
- Patients with any RT-related TEAE [1, 6]: 6 (100) n (%)
- Patients with any RT-related grade ≥3 TEAE [1, 6]: 5 (83.3) n (%)
- Patients with any RT-related grade ≥4 TEAE [1, 6]: 2 (33) n (%)
- Patients with any RT-related serious TEAE [1, 6]: 3 (50) n (%)
- Patients with any Serious TEAE [1, 6]: 4 (67) n (%)
- Patients with any TEAE [1, 6]: 6 (100) n (%)
- Patients with any TEAE leading to death [1, 6]: 0 n (%)
- Patients with any TEAE leading to permanent discontinuation of RT [1, 6]: 1 (17) n (%)
- Patients with any TEAE leading to permanent discontinuation of capecitabine [1, 6]: 2 (33) n (%)
- Patients with any TEAE leading to permanent discontinuation of peposertib [1, 6]: 3 (50) n (%)
- Patients with any TEAE leading to study discontinuation [1, 6]: 0 n (%)
- Peposertib dose at which inhibition of DNA-PK autophosphorylation was observed (DNA-PK): ≥ 150 mg
- NAR score, median ([2]; 100-mg dose cohort): 9.4
- NAR score, median ([2]; 150-mg dose cohort): 13.8
- NAR score, median ([2]; 250-mg dose cohort): 15.0
- Patients with a Ryan score of 1 ([2]; one each in the 100-mg and 150-mg cohorts): two patients
